The target of assay [1] is T1, Corticotropin-releasing factor receptor 1 (Homo sapiens) (UniProt P34998).
T1 sequence (whole entry): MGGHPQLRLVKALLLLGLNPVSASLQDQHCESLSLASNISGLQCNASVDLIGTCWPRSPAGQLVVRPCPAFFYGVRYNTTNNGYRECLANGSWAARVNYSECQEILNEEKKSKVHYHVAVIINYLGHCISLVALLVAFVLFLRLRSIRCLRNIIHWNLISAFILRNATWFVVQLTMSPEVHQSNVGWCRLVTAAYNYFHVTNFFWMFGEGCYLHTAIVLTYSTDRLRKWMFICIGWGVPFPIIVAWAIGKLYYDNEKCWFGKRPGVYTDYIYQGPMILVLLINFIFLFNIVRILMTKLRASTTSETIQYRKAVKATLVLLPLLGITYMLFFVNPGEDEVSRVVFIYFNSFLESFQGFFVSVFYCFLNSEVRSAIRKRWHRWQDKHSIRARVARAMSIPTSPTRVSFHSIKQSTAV
As to the kind of experiment: Antagonist activity at human CRF1 receptor expressed in human IMR-32 cells assessed as inhibition of CRF-stimulated cAMP production. It is filed as functional, cell-based. Background: Changes in cAMP serve as a functional read-out for many G protein-coupled receptors.

The target in assay [2] is T2, Corticotropin-releasing factor receptor 1 (Homo sapiens, UniProt P34998).
T2 sequence (P34998 whole entry): T1 sequence (whole entry)
Briefly: Displacement of [125I] Tyr-o-CRF from human […] expressed in human IMR-32 cells after 100 mins. The class given is cell-based. In outline:
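Membranes from transformed IMR-32 cells incubated with 100 pM [125I]Tyr-o-CRF and increasing test-compound concentrations, 100 min, 25 °C. Buffer: 50 mM Tris pH 7.2, 10 mM MgCl2, 0.5% BSA, 0.005% Triton X-100, aprotinin, leupeptin. Stopped with ice-cold 50 mM Tris pH 7.4, 0.2% BSA. Nonspecific binding defined with o-CRF. Values given as Ki.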
(Loss of bound radioactivity is the signal in a displacement assay; it reports binding, not function.)

Calls of active or inactive are those of the source. How the calls were made is not given here.

For `CCCCN(C)Cc1c(C(F)(F)F)nc2n(-c3c(C)cc(C)cc3C)c(Cl)cn12`, in assay [1], the outcome was Active. Besides, the inhibitory constant (Ki) in assay [2] is 310 nM.
Consider `Cc1cc(C)c(-n2c(Cl)cn3c(CN(Cc4ccc(F)cc4)CC(F)(F)F)c(C(F)(F)F)nc23)c(C)c1`, for which the outcome in assay [1] was Active. Further, affinity in assay [2] was put at a Ki of 160 nM.
`CCCN(CCc1ccccc1)Cc1c(C(F)(F)F)nc2n(-c3c(C)cc(C)cc3C)c(Cl)cn12`: in assay [1], the outcome was Active. The Ki in assay [2] turned out to be 21 nM.
Turning to `CCCN(Cc1c(C(F)(F)F)nc2n(-c3c(C)cc(C)cc3C)c(Cl)cn12)CC(F)(F)C(F)(F)F`, in assay [1], the result was Active. The compound further displayed a Ki in assay [2] of 440 nM.
For `Cc1cc(C)c(-n2c(Cl)cn3c(CN4CCC(C)CC4)c(C(F)(F)F)nc23)c(C)c1`, in that order: “Active” and 3200 nM.
For `Cc1cc(C)c(-n2c(Cl)cn3c(CN(CCC(F)(F)F)Cc4cccc(F)c4)c(C(F)(F)F)nc23)c(C)c1`, in that order: “Active” and 49 nM.
Consider `C=CCN(CC=C)Cc1c(C(F)(F)F)nc2n(-c3c(C)cc(C)cc3C)c(Cl)cn12`, for which the result in assay [1] was Active. The same compound displayed a Ki in assay [2] of 13 nM.

One may read the Ki as a measure of affinity in units of concentration, obtained from inhibition or displacement. A high value points to weaker binding.
